From ChEMBL document CHEMBL1155361, “Anti-oxidant, anti-fungal and anti-leishmanial activities of novel 3-[4-(1H-imidazol-1-yl) phenyl]prop-2-en-1-ones” (Eur J Med Chem, 2009) come the findings set out here.

In one experiment the test system is Trichoderma viride. The experiment can be described thus: Antimicrobial activity against Trichoderma viride at 100 ug/ml after 24 hrs by cup diffusion method. The format is functional. The conditions noted are these: for zone of inhibition at 100 µg/mL: read-out: DIZ. The essentials:
(§1)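 Cup diffusion on fungus-inoculated potato dextrose agar plates, with samples in DMSO. Incubated at 30 °C. Read the diameter of the clear inhibition zone surrounding the sample.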

The next experiment has as its system Yarrowia lipolytica. The experiment can be described thus: Antimicrobial activity against Candida lipolytica at 100 ug/ml after 24 hrs by cup diffusion method. The experiment is classed as functional. As to conditions: for zone of inhibition at 100 µg/mL: read-out: DIZ. The essentials:
as §1

A further experiment has as its system Leishmania major. The experiment can be described thus: Antileishmanial activity against Leishmania major promastigotes after 72 hrs. The experiment is classed as functional, organism-based. An outline of the steps: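 Cultured Leishmania major parasites in M199 with 10% foetal bovine serum, 25 mM HEPES, and penicillin/streptomycin, at 24 °C with shaking. Harvested log-phase cells and diluted them to 2 × 10^6 cells/ml. Made 1 mg/ml DMSO stocks and serially diluted them in medium. Used DMSO as the negative control and amphotericin B as the positive control.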

In the next experiment the test system is Aspergillus niger. Kind of experiment: Antimicrobial activity against Aspergillus niger at 100 ug/ml after 24 hrs by cup diffusion method. The format is functional. The conditions noted are these: for zone of inhibition at 100 µg/mL: read-out: DIZ. The essentials: as §1
Experiment [1] in a line: Antioxidant activity assessed as superoxide radical scavenging activity at 0.5 mM by NBT reduction assay. The format is functional. An outline of the steps: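 Superoxide generated by an NADH/phenazine methosulphate system. The mix held 40 µl of 280 µM NADH, 40 µl of 80 µM NBT, 20 µl of 8 µM PMS, 10 µl of 1 mM sample in DMSO, and 0.1 M phosphate buffer pH 7.4 (concentrations are of the added solutions). Ran at room temperature, read formazan at 560 nm, and calculated %RSA = 100 − (OD test/OD control × 100).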

For another experiment, the system named is Aspergillus fumigatus. The experiment can be described thus: Antimicrobial activity against Aspergillus fumigatus at 100 ug/ml after 24 hrs by cup diffusion method. The format is functional. As to conditions: for zone of inhibition at 100 µg/mL: read-out: DIZ. The essentials:
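Cup diffusion on potato dextrose agar plates inoculated with the fungus, with samples dissolved in DMSO. Incubated at 45 °C for A. fumigatus. Read the diameter of the clear zone of inhibition around the sample.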

≈ marks a conversion by molar mass, not a printed value.

For the compound `COc1ccc(C(=O)/C=C/c2ccc(-n3ccnc3)cc2)cc1`, the zone of inhibition at 100 µg/mL turned out to be 6 mm in the experiment with Trichoderma viride, 6 mm with Yarrowia lipolytica, 3 mm in the experiment with Aspergillus niger and 17 mm with Aspergillus fumigatus. Moreover, in the experiment on Leishmania major, the midpoint of inhibition, the IC50, lay at 0.98 µg/mL (≈ 3.22 µM). In addition, in experiment [1], the Activity turned out to be 66%.
For `O=C(/C=C/c1ccc(-n2ccnc2)cc1)c1ccccc1Br`, the zone of inhibition at 100 µg/mL came to 2 mm with Trichoderma viride, 3 mm in the experiment on Yarrowia lipolytica, 4 mm in the experiment on Aspergillus niger and 18 mm in the experiment on Aspergillus fumigatus. Also, the midpoint of inhibition in the experiment with Leishmania major, the IC50, lay at 0.86 µg/mL (≈ 2.43 µM). For the same compound, the Activity in experiment [1] was 76%.
As to `O=C(/C=C/c1ccc(-n2ccnc2)cc1)c1ccccc1`, the zone of inhibition at 100 µg/mL came out at 3 mm in the experiment with Trichoderma viride, 4 mm in the experiment with Yarrowia lipolytica, 4 mm in the experiment with Aspergillus niger and 18 mm in the experiment on Aspergillus fumigatus. Further, the IC50 (commonly the concentration at which inhibition is half-maximal) with Leishmania major amounted to 0.91 µg/mL (≈ 3.32 µM). Further, in experiment [1], the Activity was 81.9%.
Regarding `O=C(/C=C/c1ccc(-n2ccnc2)cc1)c1cc(Cl)ccc1Cl`, the zone of inhibition at 100 µg/mL in the experiment with Trichoderma viride was determined as 10 mm; with Yarrowia lipolytica, 10 mm; with Aspergillus niger it was 6 mm; with Aspergillus fumigatus, 19 mm. This compound returned an IC50 in the experiment with Leishmania major of 0.99 µg/mL (≈ 2.88 µM). Further, the Activity in experiment [1] came out at 18.8%.
As to `O=C(/C=C/c1ccc(-n2ccnc2)cc1)c1c(F)cccc1F`, the zone of inhibition at 100 µg/mL was 5 mm in the experiment on Trichoderma viride, 7 mm in the experiment with Yarrowia lipolytica, 4 mm in the experiment on Aspergillus niger and 15 mm in the experiment on Aspergillus fumigatus. For the same compound, in the experiment with Leishmania major, half-maximal inhibition (IC50) required 0.97 µg/mL (≈ 3.13 µM). Moreover, the Activity in experiment [1] amounted to 69.5%.
Take NYSTATIN: the inhibition zone (IZ) came out at 17 mm in the experiment with Trichoderma viride, 16 mm in the experiment with Yarrowia lipolytica, 10 mm with Aspergillus niger and 22 mm in the experiment with Aspergillus fumigatus.
Take `O=C(/C=C/c1ccc(-n2ccnc2)cc1)c1ccc(I)cc1`: the zone of inhibition at 100 µg/mL came to 2 mm in the experiment on Trichoderma viride, 3 mm with Yarrowia lipolytica, 2 mm in the experiment on Aspergillus niger and 10 mm with Aspergillus fumigatus. The compound further came in with an IC50 with Leishmania major of 0.92 µg/mL (≈ 2.3 µM). Besides, the Activity in experiment [1] was determined as 40.4%.
Regarding `COc1ccc(C(=O)/C=C/c2ccc(-n3ccnc3)cc2)cc1OC`, the zone of inhibition at 100 µg/mL in the experiment with Trichoderma viride is 4 mm; in the experiment on Yarrowia lipolytica, 4 mm; in the experiment with Aspergillus niger, 3 mm; in the experiment with Aspergillus fumigatus, 10 mm. In the experiment with Leishmania major, this compound had an IC50 of 0.82 µg/mL (≈ 2.45 µM). The Activity in experiment [1] came to 51%.
With `C[C@@H]1[C@H](O)[C@@H](C)/C=C/C=C/C=C/C=C/C=C/C=C/C=C/[C@H](O[C@@H]2O[C@H](C)[C@@H](O)[C@H](N)[C@@H]2O)C[C@@H]2O[C@](O)(C[C@@H](O)C[C@@H](O)[C@H](O)CC[C@@H](O)C[C@@H](O)CC(=O)O[C@H]1C)C[C@H](O)[C@H]2C(=O)O` [AMPHOTERICIN B], half-maximal inhibition in the experiment on Leishmania major (IC50) was put at 0.56 µg/mL (≈ 0.606 µM).
On to `O=C(/C=C/c1ccc(-n2ccnc2)cc1)c1ccccc1F`, for which the zone of inhibition at 100 µg/mL in the experiment with Trichoderma viride amounted to 5 mm; in the experiment on Yarrowia lipolytica it was 5 mm; with Aspergillus niger it was 3 mm; in the experiment with Aspergillus fumigatus, 17 mm. This compound showed an IC50 with Leishmania major of 0.98 µg/mL (≈ 3.35 µM). Moreover, the Activity in experiment [1] was 79.2%.
`O=C(/C=C/c1ccc(-n2ccnc2)cc1)c1ccc(Br)cc1`: the zone of inhibition at 100 µg/mL worked out at 9 mm in the experiment on Trichoderma viride, 8 mm in the experiment with Yarrowia lipolytica, 4 mm in the experiment on Aspergillus niger and 18 mm in the experiment with Aspergillus fumigatus. This compound also yielded an IC50 in the experiment with Leishmania major of 0.86 µg/mL (≈ 2.43 µM). Also, the Activity in experiment [1] amounted to 42.1%.
On to `O=C(/C=C/c1ccc(-n2ccnc2)cc1)c1cccc(F)c1F`, for which the zone of inhibition at 100 µg/mL in the experiment on Trichoderma viride amounted to 4 mm; in the experiment with Yarrowia lipolytica it was 3 mm; with Aspergillus niger it was 4 mm; with Aspergillus fumigatus, 19 mm. This compound also returned an IC50 with Leishmania major of 0.83 µg/mL (≈ 2.67 µM). In experiment [1], the Activity was 16.7%.
Consider `CCCOC(=O)c1cc(O)c(O)c(O)c1`, for which the Activity in experiment [1] came out at 91.3%.
As to `O=C(/C=C/c1ccc(-n2ccnc2)cc1)c1ccc(Cl)c(Cl)c1Cl`, the zone of inhibition at 100 µg/mL with Trichoderma viride stood at 6 mm; with Yarrowia lipolytica, 6 mm; with Aspergillus niger it was 1 mm; in the experiment on Aspergillus fumigatus, 10 mm. The compound also displayed an IC50 with Leishmania major of 0.63 µg/mL (≈ 1.67 µM). Also, in experiment [1], the Activity is 2.4%.
As for `O=C(/C=C/c1ccc(-n2ccnc2)cc1)c1cccc(O)c1`, the zone of inhibition at 100 µg/mL in the experiment on Trichoderma viride was 6 mm; in the experiment with Yarrowia lipolytica, 5 mm; in the experiment on Aspergillus niger, 5 mm; with Aspergillus fumigatus, 5 mm. The IC50 with Leishmania major amounted to 0.96 µg/mL (≈ 3.31 µM). The Activity in experiment [1] was found to be 8.65%.
Regarding `O=C(/C=C/c1ccc(-n2ccnc2)cc1)c1ccc(F)cc1`, the zone of inhibition at 100 µg/mL in the experiment on Trichoderma viride was found to be 1 mm; with Yarrowia lipolytica, 1 mm; in the experiment with Aspergillus niger it was 2 mm; with Aspergillus fumigatus, 1 mm. Besides, in the experiment with Leishmania major, the IC50 is 0.71 µg/mL (≈ 2.43 µM). Further, in experiment [1], the Activity is 64.5%.
`O=C(/C=C/c1ccc(-n2ccnc2)cc1)c1ccccc1Cl`: the zone of inhibition at 100 µg/mL with Trichoderma viride came out at 5 mm; with Yarrowia lipolytica, 5 mm; in the experiment with Aspergillus niger it was 5 mm; in the experiment on Aspergillus fumigatus, 19 mm. In the experiment with Leishmania major, this compound came in with an IC50 of 0.93 µg/mL (≈ 3.01 µM). The Activity in experiment [1] came to 70.4%.
Take `O=C(/C=C/c1ccc(-n2ccnc2)cc1)c1c(Cl)cccc1Cl`: the zone of inhibition at 100 µg/mL with Trichoderma viride amounted to 6 mm; in the experiment on Yarrowia lipolytica, 7 mm; in the experiment on Aspergillus niger it was 4 mm; with Aspergillus fumigatus, 20 mm. The IC50 in the experiment with Leishmania major was 0.67 µg/mL (≈ 1.95 µM). The Activity in experiment [1] amounted to 47.7%.
For `O=C(/C=C/c1ccc(-n2ccnc2)cc1)c1ccc(Cl)c(Cl)c1`, the zone of inhibition at 100 µg/mL worked out at 6 mm with Trichoderma viride, 7 mm with Yarrowia lipolytica, 2 mm with Aspergillus niger and 10 mm with Aspergillus fumigatus. For the same compound, the IC50 with Leishmania major was 0.99 µg/mL (≈ 2.88 µM). The Activity in experiment [1] came to 0.4%.
Take `O=C(/C=C/c1ccc(-n2ccnc2)cc1)c1ccc(Cl)cc1Cl`: the zone of inhibition at 100 µg/mL was 2 mm in the experiment on Trichoderma viride, 4 mm with Yarrowia lipolytica, 1 mm in the experiment on Aspergillus niger and 15 mm with Aspergillus fumigatus. Also, in the experiment on Leishmania major, the IC50 stood at 0.72 µg/mL (≈ 2.1 µM). In addition, the Activity in experiment [1] worked out at 3.3%.
For `COc1cccc(C(=O)/C=C/c2ccc(-n3ccnc3)cc2)c1`, the zone of inhibition at 100 µg/mL is 8 mm in the experiment on Trichoderma viride, 7 mm with Yarrowia lipolytica, 3 mm in the experiment on Aspergillus niger and 16 mm with Aspergillus fumigatus. In addition, the IC50 in the experiment on Leishmania major worked out at 0.98 µg/mL (≈ 3.22 µM). Besides, the Activity in experiment [1] worked out at 83.9%.
On to `O=C(/C=C/c1ccc(-n2ccnc2)cc1)c1ccc(F)c(F)c1`, for which the zone of inhibition at 100 µg/mL in the experiment with Trichoderma viride was found to be 3 mm; with Yarrowia lipolytica, 4 mm; in the experiment with Aspergillus niger it was 4 mm; in the experiment with Aspergillus fumigatus it was 18 mm. For the same compound, the midpoint of inhibition in the experiment on Leishmania major, the IC50, lay at 0.89 µg/mL (≈ 2.87 µM). For the same compound, the Activity in experiment [1] stood at 8.3%.
Turning to `O=C(/C=C/c1ccc(-n2ccnc2)cc1)c1ccc(Cl)cc1`, the zone of inhibition at 100 µg/mL stood at 9 mm in the experiment with Trichoderma viride, 10 mm in the experiment with Yarrowia lipolytica, 8 mm in the experiment on Aspergillus niger and 20 mm in the experiment with Aspergillus fumigatus. In the experiment with Leishmania major, this compound had an IC50 of 0.92 µg/mL (≈ 2.98 µM). In experiment [1], the Activity is 90.1%.
